Measured values: ChEMBL document CHEMBL3351942, “Rexinoids isolated from Sophora tonkinensis with a gene expression profile distinct from the synthetic rexinoid bexarotene” (J Nat Prod, 2014)
Calls of active or inactive are those of the source.

Columns and labels:
[1] = target: T1, Peroxisome proliferator-activated receptor alpha (Homo sapiens) (UniProt Q07869); assay: Activation of PPARalpha (unknown origin) by receptor-CBP cofactor complex formation assay
T1 sequence (whole entry): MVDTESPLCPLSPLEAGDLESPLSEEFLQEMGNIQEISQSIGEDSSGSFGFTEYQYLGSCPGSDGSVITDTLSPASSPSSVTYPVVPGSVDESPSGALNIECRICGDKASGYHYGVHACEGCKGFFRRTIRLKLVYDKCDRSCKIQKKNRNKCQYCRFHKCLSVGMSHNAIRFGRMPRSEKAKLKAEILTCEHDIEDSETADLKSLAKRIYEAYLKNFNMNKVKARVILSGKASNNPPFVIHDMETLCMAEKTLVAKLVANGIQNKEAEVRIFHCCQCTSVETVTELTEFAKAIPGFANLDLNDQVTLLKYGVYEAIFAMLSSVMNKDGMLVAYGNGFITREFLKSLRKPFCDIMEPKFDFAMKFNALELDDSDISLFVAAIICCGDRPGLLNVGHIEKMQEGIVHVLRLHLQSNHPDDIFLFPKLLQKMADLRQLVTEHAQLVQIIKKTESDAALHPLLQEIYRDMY
How it was run: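 Cell-free cofactor recruitment ELISA: ligand-dependent binding of PPAR isotypes to CBP, detected by HRP-conjugated anti-PPAR antibody at OD450. Full agonists GW7647 (α), GW1929 (γ), GW501516 (δ) define 100%, vehicle 0%; efficacy as maximum B/Bmax% and potency as EC50.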

[2] = Activation of LXR in mouse C2C12 cells assessed as induction of FAS mRNA expression at 10 uM after 24 hrs in presence of T0901317 by quantitative RT-PCR analysis; type: cell-based
How it was run: (§1)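 C2C12 myoblasts grown in DMEM/10% FBS, differentiated at confluence in 2% horse serum, medium changed every other day for 5 days; myotubes treated 24 h with or without T0901317 (1 μM). Total RNA, DNase-treated, oligo(dT) RT from 0.5 μg, SYBR green qPCR; normalized to β-actin (delta-delta Ct), fold over vehicle; mean ± SD of four determinants, one of two experiments.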

[3] = Activation of LXR in mouse C2C12 cells assessed as induction of ApoE mRNA expression at 10 uM after 24 hrs by quantitative RT-PCR analysis; type: cell-based; how it was run: as §1
[4] = target: T2, Retinoic acid receptor alpha (Homo sapiens) (UniProt P10276); assay: Activation of human RAR-alpha expressed in HEK293 cells coexpressing with tk-betaRE-Luc after 24 hrs by luciferase reporter gene assay; type: cell-based
T2 sequence (whole entry): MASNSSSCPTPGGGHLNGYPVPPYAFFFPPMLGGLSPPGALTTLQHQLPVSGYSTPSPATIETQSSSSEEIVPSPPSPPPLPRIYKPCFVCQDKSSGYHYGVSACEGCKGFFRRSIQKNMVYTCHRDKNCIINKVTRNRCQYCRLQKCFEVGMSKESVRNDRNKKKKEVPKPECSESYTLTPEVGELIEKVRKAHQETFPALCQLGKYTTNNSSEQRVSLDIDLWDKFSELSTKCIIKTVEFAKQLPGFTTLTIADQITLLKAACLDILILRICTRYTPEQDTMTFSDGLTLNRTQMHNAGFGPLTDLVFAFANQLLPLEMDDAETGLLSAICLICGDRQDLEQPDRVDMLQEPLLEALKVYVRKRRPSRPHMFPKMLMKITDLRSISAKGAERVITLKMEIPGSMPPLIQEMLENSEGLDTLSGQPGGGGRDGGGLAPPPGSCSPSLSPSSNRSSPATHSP
How it was run: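 Calcium phosphate transfection of HEK293 cells with 30 ng pCMX-hRAR-α, 120 ng tk-βRE-Luc and 30 ng pCMX-β-gal plus carrier pUC18 (600 ng DNA per well). Cells were washed 8 h later and incubated with compound in 10% FBS medium. Luciferase was normalized to β-galactosidase; triplicate or quadruplicate, representative of three experiments.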

[5] = target: T3, Peroxisome proliferator-activated receptor delta (Mus musculus) (UniProt P35396); assay: Activation of PPARdelta in mouse C2C12 cells assessed as induction of ANGPTL4 mRNA expression at 10 uM after 24 hrs in presence of GW501516 by quantitative RT-PCR analysis; type: cell-based
T3 sequence (whole entry): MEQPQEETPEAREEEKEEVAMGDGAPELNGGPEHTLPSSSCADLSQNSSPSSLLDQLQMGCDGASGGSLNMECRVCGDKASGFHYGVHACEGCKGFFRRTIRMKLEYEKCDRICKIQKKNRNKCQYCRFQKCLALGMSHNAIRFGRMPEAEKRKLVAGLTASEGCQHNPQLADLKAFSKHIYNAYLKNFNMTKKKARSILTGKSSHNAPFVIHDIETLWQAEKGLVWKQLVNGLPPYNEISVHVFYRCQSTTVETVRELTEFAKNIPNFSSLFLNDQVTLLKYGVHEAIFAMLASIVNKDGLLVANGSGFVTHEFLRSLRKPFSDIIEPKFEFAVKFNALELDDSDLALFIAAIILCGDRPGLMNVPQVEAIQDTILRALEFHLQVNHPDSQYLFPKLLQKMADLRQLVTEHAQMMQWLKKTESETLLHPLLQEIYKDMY
How it was run: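 Differentiated C2C12 myotubes (2% horse serum, 5 days) exposed 24 h with or without PPARδ agonist GW501516 (1 μM). mRNA quantified by SYBR green real-time RT-PCR, normalized to β-actin by delta-delta Ct, and expressed as fold induction vs vehicle; means ± SD of four determinants from one of two independent experiments; one-way ANOVA with Bonferroni.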

[6] = Activation of LXR in mouse C2C12 cells assessed as induction of LPL mRNA expression at 10 uM after 24 hrs by quantitative RT-PCR analysis; type: cell-based
F9 = assay: Activation of RAR/RXR heterodimer in mouse F9 cells assessed as increase in CYP26A1 mRNA level at 10 uM by quantitative RT-PCR analysis; type: cell-based
How it was run: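 F9 teratocarcinoma cells on 0.2% gelatin-coated dishes in DMEM/10% FBS; 24 h exposure with or without atRA (0.1 μM). CYP26A1 mRNA by qRT-PCR normalized to β-actin, fold vs vehicle; means ± SD of three determinants, one of three experiments; ANOVA/Bonferroni.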

[7] = Activation of LXR in mouse C2C12 cells assessed as induction of ABCA1 mRNA expression at 10 uM after 24 hrs in presence of T0901317 by quantitative RT-PCR analysis; type: cell-based; how it was run: as §1

Measured: Activity

CC(C)=CCc1cc([C@@H]2CC(=O)c3ccc(O)c(CC=C(C)C)c3O2)cc2c1OC(C(C)(C)O)C2 (stereo partly drawn)
inactive: [1] | [2] | [4]
active: [3] | [5] | [6] | F9 | [7]
